Measured values collected from several papers.
Target: Myosin light chain kinase (MYLK3, Homo sapiens, UniProt Q32MK0)
Residues used in one study (Q32MK0 1-819): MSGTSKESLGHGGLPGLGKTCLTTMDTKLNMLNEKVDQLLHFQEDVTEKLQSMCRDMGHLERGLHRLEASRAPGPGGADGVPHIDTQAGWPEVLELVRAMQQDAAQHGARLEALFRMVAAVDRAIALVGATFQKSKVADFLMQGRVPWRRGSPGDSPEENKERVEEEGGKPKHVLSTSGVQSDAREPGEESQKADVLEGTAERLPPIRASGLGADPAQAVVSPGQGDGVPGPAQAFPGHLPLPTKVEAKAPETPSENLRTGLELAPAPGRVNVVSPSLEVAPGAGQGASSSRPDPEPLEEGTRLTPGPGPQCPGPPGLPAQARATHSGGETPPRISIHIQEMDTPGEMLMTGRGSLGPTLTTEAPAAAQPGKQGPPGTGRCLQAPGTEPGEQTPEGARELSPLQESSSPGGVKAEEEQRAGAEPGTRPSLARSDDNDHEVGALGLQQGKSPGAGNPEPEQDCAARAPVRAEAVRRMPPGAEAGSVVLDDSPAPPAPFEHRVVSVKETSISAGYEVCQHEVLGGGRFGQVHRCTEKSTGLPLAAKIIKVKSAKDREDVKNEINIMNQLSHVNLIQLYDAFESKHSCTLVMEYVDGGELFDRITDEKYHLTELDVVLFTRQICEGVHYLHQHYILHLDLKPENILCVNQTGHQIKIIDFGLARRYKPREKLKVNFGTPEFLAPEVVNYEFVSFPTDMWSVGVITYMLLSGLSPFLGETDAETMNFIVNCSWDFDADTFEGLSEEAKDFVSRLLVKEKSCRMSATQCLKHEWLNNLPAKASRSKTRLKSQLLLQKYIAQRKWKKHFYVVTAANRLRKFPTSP

Compound	observed	action	method	concentration	quantity	result
CO[C@@H](C)c1c(Nc2ccc([C@@H](N(C)C(=O)C3CCS(=O)(=O)CC3)C(F)(F)F)cc2)cnc2cc(Cl)nn12	cell-free assay		competition with immobilised ligand	1 µM	remaining binding	87%
Nc1ncnc2occ(-c3ccc(NC(=O)Nc4cc(C(F)(F)F)ccc4F)cc3)c12	cell-free assay	inhibitor		20 µM	remaining signal	0.15%
CC(C)(C)c1nc(-c2cccc(NS(=O)(=O)c3c(F)cccc3F)c2F)c(-c2ccnc(N)n2)s1	enzyme activity	inhibitor	radiometric	1 µM	remaining activity	100%
Cc1cnn2ncc(-c3ccnc(N(C)C)n3)c2c1	binding			1 µM	remaining binding	96%
CC(C)(C)c1nc2c(s1)c1nc(N)ncc1c1ccc(NS(=O)(=O)c3c(F)cccc3F)c(F)c12	enzyme activity	inhibitor	radiometric	1 µM	remaining activity	93%
F[C@@H]1CCN(c2nccc(-c3cnn4ncccc34)n2)C1	binding			1 µM	remaining binding	100%
O=C(Nc1cnn(-c2csc(C(=O)NC3COC3)c2)c1)Nc1ccccc1Cl	enzyme activity	inhibitor		5 µM	remaining activity	95.1%
CC(C)(O)[C@H]1CC[C@H](Nc2ccc3ncc(-c4cccc(C(F)(F)F)c4)n3n2)CC1	enzyme activity	inhibitor		1 µM	remaining activity	100%
O=C1CCc2cc(Nc3cc(OC4CCOCC4)c([N+](=O)[O-])cc3Cl)ccc2N1	cell-free assay		competition with immobilised ligand	1 µM	remaining binding	100%
Cc1ccc(C(=O)Nc2ccc(CN3CCN(C)CC3)c(C(F)(F)F)c2)cc1C#Cc1cnc2cccnn12	enzyme activity	inhibitor		23.5 nM	remaining activity	99%
